Legend:
[1] = target: T1, Adrenergic receptor alpha-1 (Rattus norvegicus, UniProt P15823+P23944+P43140); assay: In vitro binding affinity measured on alpha-1 adrenergic receptor using [3H]prazosin as radioligand.; assay type: protein assay
T1 sequence (P15823 whole entry): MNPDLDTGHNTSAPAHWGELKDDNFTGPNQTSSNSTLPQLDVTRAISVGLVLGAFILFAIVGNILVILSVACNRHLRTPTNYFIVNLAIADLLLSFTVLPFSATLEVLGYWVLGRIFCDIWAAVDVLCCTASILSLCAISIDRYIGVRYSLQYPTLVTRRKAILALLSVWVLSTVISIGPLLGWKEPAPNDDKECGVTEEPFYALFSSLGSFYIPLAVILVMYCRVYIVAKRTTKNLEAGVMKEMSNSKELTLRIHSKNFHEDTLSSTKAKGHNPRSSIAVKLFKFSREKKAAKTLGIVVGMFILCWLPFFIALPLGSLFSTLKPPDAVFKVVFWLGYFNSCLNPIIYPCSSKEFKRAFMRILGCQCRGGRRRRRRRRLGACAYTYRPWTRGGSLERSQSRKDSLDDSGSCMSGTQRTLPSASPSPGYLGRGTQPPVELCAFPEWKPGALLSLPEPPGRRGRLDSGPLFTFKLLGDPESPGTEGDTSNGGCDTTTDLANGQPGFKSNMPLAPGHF
T1 sequence (P23944 whole entry): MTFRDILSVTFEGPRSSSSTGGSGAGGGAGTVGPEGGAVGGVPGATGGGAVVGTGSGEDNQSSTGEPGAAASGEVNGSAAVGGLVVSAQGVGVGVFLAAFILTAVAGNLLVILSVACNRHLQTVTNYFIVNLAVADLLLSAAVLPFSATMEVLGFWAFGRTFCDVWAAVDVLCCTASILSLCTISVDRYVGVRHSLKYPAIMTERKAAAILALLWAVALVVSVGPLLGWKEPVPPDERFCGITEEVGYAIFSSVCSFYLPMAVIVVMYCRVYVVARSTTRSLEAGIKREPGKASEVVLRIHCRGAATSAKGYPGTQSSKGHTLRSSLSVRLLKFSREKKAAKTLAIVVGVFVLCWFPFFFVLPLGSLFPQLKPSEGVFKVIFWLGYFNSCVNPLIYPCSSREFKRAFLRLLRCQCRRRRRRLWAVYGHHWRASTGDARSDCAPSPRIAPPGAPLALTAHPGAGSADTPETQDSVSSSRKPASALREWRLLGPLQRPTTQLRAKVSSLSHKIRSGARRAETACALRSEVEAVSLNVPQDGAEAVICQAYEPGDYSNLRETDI
T1 sequence (P43140 whole entry): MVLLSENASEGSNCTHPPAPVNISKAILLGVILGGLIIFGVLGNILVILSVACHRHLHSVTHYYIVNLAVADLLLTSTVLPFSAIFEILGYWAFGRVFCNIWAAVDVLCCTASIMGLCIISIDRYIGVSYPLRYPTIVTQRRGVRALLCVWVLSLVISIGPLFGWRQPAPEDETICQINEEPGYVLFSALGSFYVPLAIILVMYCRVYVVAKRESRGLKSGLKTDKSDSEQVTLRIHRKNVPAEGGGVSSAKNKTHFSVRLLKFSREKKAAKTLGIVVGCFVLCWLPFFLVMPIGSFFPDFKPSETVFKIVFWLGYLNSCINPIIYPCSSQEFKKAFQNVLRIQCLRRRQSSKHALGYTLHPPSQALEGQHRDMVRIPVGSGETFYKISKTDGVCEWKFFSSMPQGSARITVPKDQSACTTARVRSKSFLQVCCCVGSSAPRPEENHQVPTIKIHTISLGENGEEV

[2] = target: Serotonin 1a (5-HT1a) receptor/Adrenergic receptor alpha-1 (Rattus norvegicus) (UniProt P15823+P23944+P43140+P19327); assay: Selectivity ratio of IC50 value against alpha-1 receptor to that of 5-HT1A receptor.; assay type: protein assay
Method in brief: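 Ratio of the α1 IC50 to the 5-HT1A IC50 ([3H]-8-OH-DPAT, rat cortex). For α1, male Sprague-Dawley rat cortex membranes were prepared in 50 mM Tris-HCl pH 7.7 with 10 μM pargyline and 0.1% ascorbate.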

[3] = target: D(2) dopamine receptor (Rattus norvegicus, UniProt P61169); assay: In vitro binding affinity measured on dopamine receptor D2 using [3H]spiroperidol as radioligand.
Sequence of D(2) dopamine receptor (P61169 whole entry): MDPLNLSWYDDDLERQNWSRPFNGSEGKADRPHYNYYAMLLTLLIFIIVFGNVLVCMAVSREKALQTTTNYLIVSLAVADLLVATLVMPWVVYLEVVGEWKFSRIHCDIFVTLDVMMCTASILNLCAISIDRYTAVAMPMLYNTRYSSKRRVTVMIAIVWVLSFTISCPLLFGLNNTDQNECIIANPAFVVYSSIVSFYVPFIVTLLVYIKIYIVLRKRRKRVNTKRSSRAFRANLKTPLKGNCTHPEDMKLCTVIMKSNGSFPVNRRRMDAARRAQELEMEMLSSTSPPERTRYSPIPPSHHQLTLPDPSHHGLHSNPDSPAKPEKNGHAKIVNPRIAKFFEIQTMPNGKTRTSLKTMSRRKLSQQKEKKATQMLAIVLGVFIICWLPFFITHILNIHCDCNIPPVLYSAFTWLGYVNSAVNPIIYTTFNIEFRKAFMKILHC
Method in brief: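 IC50 came from 7–9 drug concentrations in triplicate, over 2–4 independent experiments, analysed with EBDA. Specific binding exceeded 75% of total.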

[4] = Selectivity ratio of IC50 value against D-2 receptor to that of 5-HT1A receptor.
Method in brief: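 Ratio of the D-2 IC50 to the 5-HT1A IC50. […] Each IC50 came from 7–9 concentrations in triplicate over 2–4 experiments (EBDA).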

[5] = target: T2, 5-hydroxytryptamine receptor 1A (Rattus norvegicus, UniProt P19327); assay: In vitro binding affinity measured on serotonin 5-hydroxytryptamine 1A receptor using [3H]8-OH-DPAT as radioligand.
T2 sequence (P19327 whole entry): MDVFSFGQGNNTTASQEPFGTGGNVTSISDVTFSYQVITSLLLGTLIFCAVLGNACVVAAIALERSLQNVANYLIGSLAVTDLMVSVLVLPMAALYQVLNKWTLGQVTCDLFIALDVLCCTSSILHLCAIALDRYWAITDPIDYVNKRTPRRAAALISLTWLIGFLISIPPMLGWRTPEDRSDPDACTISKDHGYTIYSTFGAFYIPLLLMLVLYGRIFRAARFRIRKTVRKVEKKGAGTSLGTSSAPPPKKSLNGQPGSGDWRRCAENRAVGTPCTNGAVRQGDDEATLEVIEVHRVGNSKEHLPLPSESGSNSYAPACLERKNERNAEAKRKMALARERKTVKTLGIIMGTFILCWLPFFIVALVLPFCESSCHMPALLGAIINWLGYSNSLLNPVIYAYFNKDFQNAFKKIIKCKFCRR

[6] = target: Serotonin 2 (5-HT2) receptor (Rattus norvegicus, UniProt P30994+P08909+P14842); assay: In vitro binding affinity measured on serotonin 5-hydroxytryptamine 2 receptor using [3H]ketanserin as radioligand.; assay type: protein assay
[7] = species: Cavia porcellus; assay: Selectivity as the ratio of IC50 value against sigma receptor to that of 5-HT1A receptor.
Method in brief: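 Ratio of the σ IC50 to the 5-HT1A IC50. For σ, a P2 membrane fraction was prepared from whole male guinea pig brain without cerebellum in 50 mM Tris-HCl pH 7.4. [3H]DTG was 0.90 nM final, incubated 90 min at 25 °C, then filtered and counted. IC50 values came from 7–9 concentrations in triplicate (EBDA).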

SMILES | IC50 [1] [nM] | Selectivity [2] | IC50 [3] [nM] | Selectivity [4] | IC50 [5] [nM] | IC50 [6] [nM] | Selectivity [7]
COc1cccc2c1CCCC2CCCN1CCN(c2cccc(C(F)(F)F)c2)CC1 (stereo not drawn) | 7170 | 49 | 472 | 3.2 | 146 |  | 
COc1ccc2c(c1)C(CCCN1CCN(c3ccccn3)CC1)=CCC2 | 152 | 2.4 | 778 | 12 | 63.6 | 146 | 3.9
COc1cccc2c1CCCC2CCCN1CCN(c2ccccc2)CC1 (stereo not drawn) | 78.8 |  | 96.7 |  | 0.36 | 170 | 
COc1cccc2c1CCC/C2=C\CCN1CCN(c2ccccn2)CC1 | 72.2 |  | 150 |  | 0.35 | 417 | 
COc1ccccc1N1CCN(CCNC2CCCc3c(OC)cccc32)CC1 (stereo not drawn) | 149 | 21 | 618 | 88 | 7.01 | 3340 | 22
COc1cccc2c1CCC=C2CCCN1CCN(c2cccc(C(F)(F)F)c2)CC1 | 278 | 5 | 644 | 12 | 55.9 | 2370 | 
COc1ccc2c(c1)C(CCCN1CCN(c3cccc(C(F)(F)F)c3)CC1)CCC2 (stereo not drawn) | 2930 | 33 | 1330 | 15 | 88.4 | 391 | 0.99
COc1cccc2c1CCCC2CCCN1CCN(c2ccccn2)CC1 (stereo not drawn) | 31.4 |  | 177 |  | 0.58 | 331 | 
COc1ccc2c(c1)C(CCCN1CCN(c3ccccn3)CC1)CCC2 (stereo not drawn) | 261 | 77 | 328 | 97 | 3.38 | 288 | 37
COc1cccc2c1CCC=C2CCCN1CCN(c2ccccn2)CC1 | 123 |  | 119 |  | 1.4 | 205 | 
COc1ccc2c(c1)C(CCCN1CCN(c3ccccc3)CC1)=CCC2 | 157 |  | 777 |  | 147 | 119 | 
COc1ccccc1N1CCN(CCCCC2=CCCc3c(OC)cccc32)CC1 | 96.2 | 7.4 | 5920 | 455 | 13 |  | 
COc1ccc2c(c1)C(CCCN1CCN(c3cccc(C(F)(F)F)c3)CC1)=CCC2 | 3070 | 22 | 1290 | 9.4 | 138 | 1170 | 
COc1ccc2c(c1)C(CCCN1CCN(c3ccccc3OC)CC1)=CCC2 | 24.5 | 12 | 90.6 | 45 | 2 | 391 | 114
COc1ccccc1N1CCN(CCCC2CCCc3c(OC)cccc32)CC1 (stereo not drawn) | 1.94 |  |  |  | 0.32 | 358 | 
COc1cccc2c1CCC=C2CCCN1CCN(c2ccccc2)CC1 | 49 |  | 303 |  |  | 204 | 

More lines, now with the values ahead:

IC50 [1] [nM] | Selectivity [2] | IC50 [3] [nM] | Selectivity [4] | IC50 [5] [nM] | IC50 [6] [nM] | Selectivity [7] | SMILES
32.3 | 3.7 | 17.4 | 2 | 8.8 | 770 | 3.8 | COc1ccccc1N1CCN(CCCC2=CCCc3c(OC)cccc32)CC1
78.3 | 45 | 15.4 | 8.9 | 1.73 |  |  | COc1ccccc1N1CCN(CCCCC2CCCc3c(OC)cccc32)CC1 (stereo not drawn)
0.14 | 0.36 | 24.7 | 63 | 0.39 | 155 |  | COc1ccccc1N1CCN(CCCC2CCCc3ccccc32)CC1 (stereo not drawn)
120 | 111 | 7.83 | 7.3 | 1.08 |  |  | COc1ccccc1N1CCN(CCSC2CCCc3c(OC)cccc32)CC1 (stereo not drawn)
43.2 |  | 51.5 |  | 1.5 | 220 |  | COc1ccc2c(c1)C(CCCN1CCN(c3ccccc3OC)CC1)CCC2 (stereo not drawn)
184 | 20 | 28 | 3 | 9.24 |  |  | COc1ccc2c(c1)C(CCCN1CCN(c3ccccc3)CC1)CCC2 (stereo not drawn)
3.6 | 2 | 12.7 | 6.9 | 1.84 | 147 | 30 | COc1ccccc1N1CCN(CC/C=C2\CCCc3ccccc32)CC1
1.26 |  | 24.1 |  | 1.13 | 147 |  | COc1ccccc1N1CCN(CCCC2CCCc3ccsc32)CC1 (stereo not drawn)
15.3 |  | 10.6 |  | 1.53 | 209 |  | COc1ccc2c(c1)C(CCCCN1CCN(c3ccccc3OC)CC1)=CCC2
116 | 20 | 50.2 | 8.5 | 5.94 | 111 | 20 | COc1ccc2c(c1)C(SCCN1CCN(c3ccccc3OC)CC1)CCC2 (stereo not drawn)
78.5 |  | 50.9 |  | 8.83 | 329 |  | COc1ccc2c(c1)C(CCCCN1CCN(c3ccccc3OC)CC1)CCC2 (stereo not drawn)
6 | 12 | 11.3 | 22 | 0.52 | 667 | 100 | COc1ccccc1N1CCN(CC/C=C2\CCCc3c(OC)cccc32)CC1

From ChEMBL document CHEMBL1128270 (J Med Chem, 1995)
